{"data": "Results of several laboratories", "target": "Serine/threonine-protein kinase 35 (STK35, Homo sapiens, UniProt Q8TDR2)"}
{"Compound": "COc1cc(-c2cn(C3CCc4c(F)cccc4N(CC(F)(F)F)C3=O)nn2)ccc1-n1cnc(C)c1 (stereo not shown)", "assay": "cell-free assay, competition with immobilised ligand", "conditions": "1 µM", "remaining binding": "100%"}
{"Compound": "Cc1cnc(Nc2ccc(C(=O)N3CCC(N4CCCC4)CC3)cc2)nc1-c1cc2ccccc2s1", "assay": "binding, competition with immobilised ligand", "conditions": "1 µM", "remaining binding": "79%"}
{"Compound": "Cc1nccc(COC(=O)N2C[C@@H]3[C@@H](CNC(=O)c4ccc5[nH]nnc5c4)[C@@H]3C2)n1", "assay": "cell-free assay, competition with immobilised ligand", "conditions": "1 µM", "remaining binding": "83%"}
{"Compound": "O=C(Nc1c[nH]nc1C(=O)NC1CCNCC1)c1cc(F)cc(F)c1", "assay": "binding, competition with immobilised ligand", "conditions": "1 µM", "remaining binding": "100%"}
{"Compound": "COc1cnc(Nc2cccc(S(N)(=O)=O)c2)nc1N1CCN(c2ccccc2)C(=O)C1", "assay": "binding, competition with immobilised ligand", "conditions": "1 µM", "remaining binding": "100%"}
{"Compound": "FC(F)(F)Oc1cccc(-c2cnc3ccc(-c4ccncc4)nn23)c1", "assay": "binding, competition with immobilised ligand", "conditions": "5 µM", "remaining binding": "100%"}
{"Compound": "COc1ncc2cc3ccccc3nc2c1C#N", "assay": "cell-free assay, competition with immobilised ligand", "conditions": "5 µM", "remaining binding": "98%"}
{"Compound": "Cn1nc(C(F)(F)F)cc1-c1cnc(N2CCc3cc(S(=O)(=O)Nc4c(F)cc(Cl)cc4F)cc(N4CCCC4=O)c32)nc1", "assay": "cell-free assay, competition with immobilised ligand", "conditions": "1 µM", "remaining binding": "100%"}
{"Compound": "CCN1CCN(Cc2ccc(C(=O)Nc3ccc(C)c(Oc4ccc5c(c4)CC(=O)N5)c3)cc2C(F)(F)F)CC1", "assay": "binding, competition with immobilised ligand", "conditions": "1 µM", "remaining binding": "72%"}
{"Compound": "C=CC(=O)N1CCC(C(=O)NCC(=O)N2CCN(c3nc(-c4cnc(N)nc4C(F)F)nc(N4CCOCC4)n3)CC2)CC1", "assay": "binding, competition with immobilised ligand", "conditions": "1 µM", "remaining binding": "93%"}
{"Compound": "CC1CCCN1c1nccc(-c2cnn3ncccc23)n1 (stereo not shown)", "assay": "binding", "conditions": "1 µM", "remaining binding": "88%"}
{"Compound": "CCC(=O)N[C@H]1CC[C@@H](C(=O)N(C)c2ccc(-c3nc4ccccc4o3)cc2)C1", "assay": "cell-free assay, competition with immobilised ligand", "conditions": "1 µM", "remaining binding": "88%"}
{"Compound": "C[C@@H]1CCN(c2nccc(-c3cnn4ncccc34)n2)C1", "assay": "binding", "conditions": "1 µM", "remaining binding": "72%"}
{"Compound": "O=C(NCCCN1CCOCC1)c1ccc(Nc2ncc(Cl)c(-c3ccc(Cl)s3)n2)cc1", "assay": "binding, competition with immobilised ligand", "conditions": "1 µM", "remaining binding": "100%"}
{"Compound": "N[C@@H]1CCN(c2nccc(-c3cnn4ncccc34)n2)C1", "assay": "binding", "conditions": "1 µM", "remaining binding": "100%"}
{"Compound": "O=C(c1ccc(Nc2ncc(Cl)c(-c3ccc(Cl)s3)n2)cc1)N1CCC(N2CCCC2)CC1", "assay": "binding, competition with immobilised ligand", "conditions": "1 µM", "remaining binding": "99%"}
{"Compound": "CN(C)c1ncc(F)c(-c2cnn3ncccc23)n1", "assay": "binding", "conditions": "1 µM", "remaining binding": "100%"}
{"Compound": "NS(=O)(=O)c1cc(NC(=O)C2(c3ccccc3Cl)CC2)ccc1Oc1cccc(Cl)c1", "assay": "cell-free assay, competition with immobilised ligand", "conditions": "1 µM", "remaining binding": "94%"}
{"Compound": "Cc1cnn2ncc(-c3ccnc(N(C)C)n3)c2c1", "assay": "binding", "conditions": "1 µM", "remaining binding": "100%"}
{"Compound": "CN(C(=O)c1ccccc1)c1cc(N(C)c2ccc3c(c2)CCc2ccc(C(=O)NCCN4CCOCC4)cc2C3=O)ccc1F", "assay": "cell-free assay, competition with immobilised ligand", "conditions": "1 µM", "remaining binding": "100%"}
{"Compound": "COc1ccnn2ncc(-c3ccnc(N(C)C)n3)c12", "assay": "binding", "conditions": "1 µM", "remaining binding": "95%"}
{"Compound": "CNC(=O)[C@@H]1CC[C@@H](n2c(-c3ccc4cnccc4c3)nc3ccc(C(=O)NCc4cccc(C(N)=O)c4)cc32)C1", "assay": "binding, competition with immobilised ligand", "conditions": "1 µM", "remaining binding": "98%"}
